Each block holds one molecule with its values, some of them ahead of it. The source made the active and inactive calls. The rule behind the calls is not given here.
Tests used:
Leishmania amazonensis [1] = test: (§1) Synergistic antileishmanial activity against stationary-phase Leishmania amazonensis MHOM/BR/75/LTB0016 promastigotes infected in human THP1-derived macrophages assessed as fractional inhibitory concentration at apigenin to test compound ratio of 3:2 by serial dilution based light microscopic method; assay type: functional
Method in brief: (§2)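 In the infected THP-1 macrophage fixed-ratio assay, FIC and ∑FIC came from each ratio's EC50 by the modified fixed-ratio isobologram method. Mean ∑FIC was the average of the ∑FICs and was used to classify the interaction; isobolograms were plotted from each ratio's FIC values.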

Leishmania amazonensis [2] = test: (§3) Synergistic antileishmanial activity against stationary-phase Leishmania amazonensis MHOM/BR/75/LTB0016 promastigotes infected in human THP1-derived macrophages assessed as fractional inhibitory concentration at apigenin to test compound ratio of 1:4 by serial dilution based light microscopic method; assay type: functional; method in brief: as §2
Leishmania amazonensis [3] = test: Antileishmanial activity against stationary-phase Leishmania amazonensis MHOM/BR/75/LTB0016 promastigotes infected in human THP1-derived macrophages at apigenin to test compound ratio of 3:2 by serial dilution based light microscopic method; assay type: functional, organism-based
Mus musculus [4] = test: (§4) Hepatotoxicity in Balb/c mouse infected with stationary-phase Leishmania amazonensis MHOM/BR/75/LTB0016 promastigotes assessed as serum ALT level at 8 mg/kg, po administered once daily via orogastric tube for 32 days starting from 7 days post infection measured post last dose (reference value: 88.41 +/- 8.77 U/L); assay type: toxicity, organism-based; details: in vivo
Method in brief: (§5)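 Infected female BALB/c mice, dosed orally once daily from day 7 to day 32, had serum AST, ALT and creatinine measured by dry chemistry technology at the PDTIS-FIOCRUZ facility. Mean ± SE, n = 5.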

Leishmania amazonensis [5] = test: (§6) Synergistic antileishmanial activity against stationary-phase Leishmania amazonensis MHOM/BR/75/LTB0016 promastigotes infected in human THP1-derived macrophages assessed as fractional inhibitory concentration at apigenin to test compound ratio of 4:1 by serial dilution based light microscopic method; assay type: functional; method in brief: as §2
Mus musculus [6] = test: as §4, with “AST” for “ALT”, “161.1” for “88.41”, “20.99” for “8.77”; assay type: toxicity, organism-based; details: in vivo; method in brief: as §5
Leishmania amazonensis [7] = test: Antileishmanial activity against stationary-phase Leishmania amazonensis MHOM/BR/75/LTB0016 promastigotes infected in human THP1-derived macrophages at apigenin to test compound ratio of 2:3 by serial dilution based light microscopic method; assay type: functional, organism-based
Leishmania amazonensis [8] = test: (§7) Antileishmanial activity against stationary-phase Leishmania amazonensis MHOM/BR/75/LTB0016 promastigotes infected in Balb/c mouse assessed as reduction in lesion size at 8 mg/kg, po administered once daily via orogastric tube starting from 7 days post infection for 32 days measured twice weekly during compound dosing by caliper method; assay type: functional, organism-based
Method in brief: (§8)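 Female BALB/c mice, 10−12 weeks, were infected intradermally in the right ear with 2 × 10^6 stationary-phase promastigotes in 10 μL PBS. From day 7 post-infection, dosing was oral by orogastric tube once daily, seven times per week, until day 32. Compound in DMSO (1% v/v), miltefosine in PBS; controls got vehicle suspension with DMSO 0.2% v/v. Lesion size was read by dial caliper twice weekly; n = 5.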

Leishmania amazonensis [9] = test: Antileishmanial activity against stationary-phase Leishmania amazonensis MHOM/BR/75/LTB0016 promastigotes infected in human THP1-derived macrophages at apigenin to test compound ratio of 1:4 by serial dilution based light microscopic method; assay type: functional, organism-based
Leishmania amazonensis [10] = test: (§9) Synergistic antileishmanial activity against stationary-phase Leishmania amazonensis MHOM/BR/75/LTB0016 promastigotes infected in human THP1-derived macrophages assessed as fractional inhibitory concentration at apigenin to test compound ratio of 2:3 by serial dilution based light microscopic method; assay type: functional; method in brief: as §2
Leishmania amazonensis [11] = test: Antileishmanial activity against stationary-phase Leishmania amazonensis MHOM/BR/75/LTB0016 promastigotes infected in Balb/c mouse assessed as reduction in parasite load at 8 mg/kg, po administered once daily via orogastric tube starting from 7 days post infection for 32 days by dilution method; assay type: functional, organism-based
Method in brief: (§10)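 Ear infection and daily oral dosing were as for the lesion study in female BALB/c mice, ending at euthanasia on day 32. Infected ears were excised, weighed, minced in Schneider's medium with 10% FCS and serially diluted. Viable parasites per ear were estimated from the highest dilution still growing promastigotes after 7 days at 26 °C. Mean ± SE, n = 5 ears.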

Mus musculus [12] = test: as §4, with “Renal toxicity” for “Hepatotoxicity”, “creatinine” for “ALT”, “0.61” for “88.41”, “0.06 mg/dl)” for “8.77 U/L)”; assay type: organism-based; details: in vivo; method in brief: as §5
Leishmania amazonensis [13] = test: Antileishmanial activity against stationary-phase Leishmania amazonensis MHOM/BR/75/LTB0016 promastigotes infected in human THP1-derived macrophages at apigenin to test compound ratio of 4:1 by serial dilution based light microscopic method; assay type: functional, organism-based
Leishmania amazonensis [14] = test: Antileishmanial activity against stationary-phase Leishmania amazonensis MHOM/BR/75/LTB0016 promastigotes infected in human THP1-derived macrophages by serial dilution based light microscopic method; assay type: functional, organism-based
Leishmania amazonensis [15] = test: Antileishmanial activity against stationary-phase Leishmania amazonensis MHOM/BR/75/LTB0016 promastigotes infected in human THP1-derived macrophages at test compound to miltefosine ratio of 3:2 by serial dilution based light microscopic method; assay type: functional, organism-based
Mus musculus [16] = test: as §4, with “AST” for “ALT”, “2” for “8”, “161.1” for “88.41”, “20.99” for “8.77”; assay type: toxicity, organism-based; details: in vivo; method in brief: as §5
Leishmania amazonensis [17] = test: as §3, with “at” for “at apigenin to”, “compound to miltefosine” for “compound”; assay type: functional; method in brief: as §2
Leishmania amazonensis [18] = test: Antileishmanial activity against stationary-phase Leishmania amazonensis MHOM/BR/75/LTB0016 promastigotes infected in Balb/c mouse assessed as reduction in parasite load at 2 mg/kg, po administered once daily via orogastric tube starting from 7 days post infection for 32 days by dilution method; assay type: functional, organism-based; method in brief: as §10
Leishmania amazonensis [19] = test: as §9, with “at” for “at apigenin to”, “compound to miltefosine” for “compound”; assay type: functional; method in brief: as §2
Mus musculus [20] = test: as §4, with “at 2” for “at 8”; assay type: toxicity, organism-based; details: in vivo; method in brief: as §5
Leishmania amazonensis [21] = test: Antileishmanial activity against stationary-phase Leishmania amazonensis MHOM/BR/75/LTB0016 promastigotes infected in human THP1-derived macrophages at test compound to miltefosine ratio of 4:1 by serial dilution based light microscopic method; assay type: functional, organism-based
Mus musculus [22] = test: as §4, with “at 1” for “at 8”, “dose in presence of 4 mg/kg miltefosine” for “dose”; assay type: toxicity, organism-based; details: in vivo; method in brief: as §5
Mus musculus [23] = test: as §4, with “AST” for “ALT”, “1” for “8”, “dose in presence of 4 mg/kg miltefosine” for “dose”, “161.1” for “88.41”, “20.99” for “8.77”; assay type: toxicity, organism-based; details: in vivo; method in brief: as §5
Leishmania amazonensis [24] = test: Synergistic antileishmanial activity against stationary-phase Leishmania amazonensis MHOM/BR/75/LTB0016 promastigotes infected in Balb/c mouse assessed as reduction in parasite load at 1 mg/kg, po administered once daily via orogastric tube starting from 7 days post infection for 32 days in presence of 4 mg/kg miltefosine by dilution method relative to control; assay type: functional; design: scale not given: the % may be the effect or the level left; method in brief: as §10
Leishmania amazonensis [25] = test: Antileishmanial activity against stationary-phase Leishmania amazonensis MHOM/BR/75/LTB0016 promastigotes infected in human THP1-derived macrophages at test compound to miltefosine ratio of 1:4 by serial dilution based light microscopic method; assay type: functional, organism-based
Leishmania amazonensis [26] = test: as §7, with “2” for “8”; assay type: functional, organism-based; method in brief: as §8
Mus musculus [27] = test: as §4, with “Renal toxicity” for “Hepatotoxicity”, “creatinine” for “ALT”, “1” for “8”, “dose in presence of 4 mg/kg miltefosine” for “dose”, “0.61” for “88.41”, “0.06 mg/dl)” for “8.77 U/L)”; assay type: organism-based; details: in vivo; method in brief: as §5
Leishmania amazonensis [28] = test: Synergistic antileishmanial activity against stationary-phase Leishmania amazonensis MHOM/BR/75/LTB0016 promastigotes infected in Balb/c mouse assessed as reduction in lesion size at 1 mg/kg, po administered once daily via orogastric tube starting from 7 days post infection for 32 days measured twice weekly during compound dosing in presence of 4 mg/kg miltefosine by caliper method relative to control; assay type: functional; design: scale not given: the % may be the effect or the level left; method in brief: as §8
Mus musculus [29] = test: as §4, with “Renal toxicity” for “Hepatotoxicity”, “creatinine” for “ALT”, “2” for “8”, “0.61” for “88.41”, “0.06 mg/dl)” for “8.77 U/L)”; assay type: organism-based; details: in vivo; method in brief: as §5
Leishmania amazonensis [30] = test: as §6, with “at” for “at apigenin to”, “compound to miltefosine” for “compound”; assay type: functional; method in brief: as §2
Leishmania amazonensis [31] = test: as §1, with “at” for “at apigenin to”, “compound to miltefosine” for “compound”; assay type: functional; method in brief: as §2
Leishmania amazonensis [32] = test: Antileishmanial activity against stationary-phase Leishmania amazonensis MHOM/BR/75/LTB0016 promastigotes infected in human THP1-derived macrophages at test compound to miltefosine ratio of 2:3 by serial dilution based light microscopic method; assay type: functional, organism-based

- EC50 (Leishmania amazonensis [3]): 730 nM
- EC50 (Leishmania amazonensis [7]): 1530 nM
- EC50 (Leishmania amazonensis [9]): 1130 nM
- EC50 (Leishmania amazonensis [13]): 440 nM
- EC50 (Leishmania amazonensis [14]): 750 nM
Structure (SMILES): CCCCCCCCCCCCCCCCOP(=O)([O-])OCC[N+](C)(C)C [MILTEFOSINE]
- FIC50 (Leishmania amazonensis [1]): 0.96
- FIC50 (Leishmania amazonensis [2]): 1.5
- Activity (Mus musculus [4]): 61.14 U/L
- FIC50 (Leishmania amazonensis [5]): 0.58
- Activity (Mus musculus [6]): 271.1 U/L
- Activity (Leishmania amazonensis [8]): Active
- FIC50 (Leishmania amazonensis [10]): 2.03
- Activity (Leishmania amazonensis [11]): Active
- Activity (Mus musculus [12]): 0.66 mg/dL

- EC50 (Leishmania amazonensis [15]): 1430 nM
- EC50 (Leishmania amazonensis [21]): 2990 nM
- EC50 (Leishmania amazonensis [25]): 160 nM
- EC50 (Leishmania amazonensis [14]): 3850 nM
- EC50 (Leishmania amazonensis [32]): 730 nM
Structure (SMILES): O=c1cc(-c2ccc(O)cc2)oc2cc(O)cc(O)c12 [APIGENIN]
- Activity (Mus musculus [16]): 100.5 U/L
- FIC50 (Leishmania amazonensis [17]): 0.04
- Activity (Leishmania amazonensis [18]): Active
- FIC50 (Leishmania amazonensis [19]): 0.18
- Activity (Mus musculus [20]): 43.21 U/L
- Activity (Mus musculus [22]): 53.55 U/L
- Activity (Mus musculus [23]): 115.1 U/L
- Activity (Leishmania amazonensis [24]): 95%
- Activity (Leishmania amazonensis [26]): Active
- Activity (Mus musculus [27]): 0.69 mg/dL
- Activity (Leishmania amazonensis [28]): 75%
- Activity (Mus musculus [29]): 0.63 mg/dL
- FIC50 (Leishmania amazonensis [30]): 0.77
- FIC50 (Leishmania amazonensis [31]): 0.37

Source: ChEMBL document CHEMBL4196142, “Efficacy of Apigenin and Miltefosine Combination Therapy against Experimental Cutaneous Leishmaniasis” (J Nat Prod, 2018)
